From ChEMBL document CHEMBL2406966, “Structure and Property Based Design of Pyrazolo[1,5-a]pyrimidine Inhibitors of CK2 Kinase with Activity in Vivo” (ACS Med Chem Lett, 2013)
In brackets after ≈: the same amount, converted by molar mass. Activity calls are given as the source filed them. The rule behind the calls is not given here.

Columns and labels:
[1] = Inhibition of casein kinase-2 (unknown origin); parameters: species or system Homo sapiens
In short: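 Recombinant human full-length CK2α phosphorylating a synthetic peptide substrate, run at Km ATP concentration.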

cells = conditions: Homo sapiens, HCT-116
[2] = Antitumor activity against human DLD2 cells xenografted in mouse assessed as tumor growth inhibition at 5 mg/kg, po bid after 14 days relative to control; format: functional; conditions: DLD2, 336 h, read-out: TGI
[3] = Antitumor activity against human DLD2 cells xenografted in mouse assessed as tumor growth inhibition at 10 mg/kg, po qd after 14 days relative to control; format: functional; conditions: DLD2, 336 h, read-out: TGI
Mus musculus [4] = assay: In vivo inhibition of CK2 in human DLD2 cells xenografted in mouse assessed as inhibition of AKT phosphorylation at Ser129 at 10 mg/kg, po measured up to 24 hrs by ELISA; format: functional, organism-based; parameters: dose 10 mg/kg
In short: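 DLD-1 AKT1-overexpressing xenograft mice received a single oral dose of 10 mg/kg. pAKT S129 in tumour cell lysates was quantified by ELISA over time and plotted against plasma drug concentration.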

Mus musculus [5] = assay: In vivo inhibition of CK2 in human DLD2 cells xenografted in mouse assessed as inhibition of AKT phosphorylation at Ser129 at 10 mg/kg, po measured at 24 hrs by Western blot analysis; format: functional, organism-based; parameters: dose 10 mg/kg
In short: (§1)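 Mice bearing DLD-1 xenografts overexpressing AKT1 received a single oral dose (10 or 12.5 mg/kg). Tumour cell lysates were taken at 3, 8 and 24 h post-dose and probed for pAKT S129 by Western blot.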

Mus musculus [6] = assay: In vivo inhibition of CK2 in human DLD2 cells xenografted in mouse assessed as inhibition of AKT phosphorylation at Ser129 at 10 mg/kg, po measured at 3 to 8 hrs by Western blot analysis; format: functional, organism-based; parameters: dose 10 mg/kg; in short: as §1
[7] = target: Cyclin-dependent kinase 2 (Homo sapiens, UniProt P24941); assay: Inhibition of CDK2 (unknown origin)
[8] = target: Glycogen synthase kinase-3 beta (Homo sapiens, UniProt P49841); assay: Inhibition of GSK3beta (unknown origin)
Sequence of Glycogen synthase kinase-3 beta (P49841 whole entry): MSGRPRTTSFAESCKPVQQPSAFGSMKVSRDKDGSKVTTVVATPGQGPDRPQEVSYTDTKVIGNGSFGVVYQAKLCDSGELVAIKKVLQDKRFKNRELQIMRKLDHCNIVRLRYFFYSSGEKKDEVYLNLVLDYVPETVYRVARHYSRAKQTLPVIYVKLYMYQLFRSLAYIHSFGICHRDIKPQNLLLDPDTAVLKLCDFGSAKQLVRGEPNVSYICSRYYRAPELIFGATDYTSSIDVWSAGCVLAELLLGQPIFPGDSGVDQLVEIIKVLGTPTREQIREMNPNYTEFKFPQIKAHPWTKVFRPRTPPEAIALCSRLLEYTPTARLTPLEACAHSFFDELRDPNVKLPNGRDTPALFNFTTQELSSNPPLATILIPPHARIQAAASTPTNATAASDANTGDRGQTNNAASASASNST

[9] = target: T1, Dual specificity tyrosine-phosphorylation-regulated kinase 3 (Homo sapiens, UniProt O43781); assay: Inhibition of Dyrk-3 (unknown origin)
T1 sequence (O43781 whole entry): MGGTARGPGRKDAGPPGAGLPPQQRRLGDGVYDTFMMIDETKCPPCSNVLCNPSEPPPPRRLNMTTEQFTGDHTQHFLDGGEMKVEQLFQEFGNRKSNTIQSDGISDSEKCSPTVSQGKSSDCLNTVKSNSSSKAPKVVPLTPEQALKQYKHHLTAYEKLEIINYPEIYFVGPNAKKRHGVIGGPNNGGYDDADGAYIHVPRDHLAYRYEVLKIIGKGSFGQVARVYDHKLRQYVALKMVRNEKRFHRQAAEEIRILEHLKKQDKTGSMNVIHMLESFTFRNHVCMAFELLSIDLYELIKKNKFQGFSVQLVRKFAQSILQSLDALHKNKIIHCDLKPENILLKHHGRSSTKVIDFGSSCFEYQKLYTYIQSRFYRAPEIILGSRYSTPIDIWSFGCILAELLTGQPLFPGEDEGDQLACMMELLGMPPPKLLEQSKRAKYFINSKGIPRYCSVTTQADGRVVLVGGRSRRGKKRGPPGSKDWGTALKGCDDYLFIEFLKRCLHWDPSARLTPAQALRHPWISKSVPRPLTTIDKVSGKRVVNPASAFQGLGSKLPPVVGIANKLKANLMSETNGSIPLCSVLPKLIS

[10] = target: Serine/threonine-protein kinase pim-3 (Homo sapiens, UniProt Q86V86); assay: Inhibition of PIM3 (unknown origin)
[11] = target: Homeodomain-interacting protein kinase 2 (Homo sapiens, UniProt Q9H2X6); assay: Inhibition of Hipk-2 (unknown origin)
Sequence of Homeodomain-interacting protein kinase 2 (Q9H2X6 whole entry): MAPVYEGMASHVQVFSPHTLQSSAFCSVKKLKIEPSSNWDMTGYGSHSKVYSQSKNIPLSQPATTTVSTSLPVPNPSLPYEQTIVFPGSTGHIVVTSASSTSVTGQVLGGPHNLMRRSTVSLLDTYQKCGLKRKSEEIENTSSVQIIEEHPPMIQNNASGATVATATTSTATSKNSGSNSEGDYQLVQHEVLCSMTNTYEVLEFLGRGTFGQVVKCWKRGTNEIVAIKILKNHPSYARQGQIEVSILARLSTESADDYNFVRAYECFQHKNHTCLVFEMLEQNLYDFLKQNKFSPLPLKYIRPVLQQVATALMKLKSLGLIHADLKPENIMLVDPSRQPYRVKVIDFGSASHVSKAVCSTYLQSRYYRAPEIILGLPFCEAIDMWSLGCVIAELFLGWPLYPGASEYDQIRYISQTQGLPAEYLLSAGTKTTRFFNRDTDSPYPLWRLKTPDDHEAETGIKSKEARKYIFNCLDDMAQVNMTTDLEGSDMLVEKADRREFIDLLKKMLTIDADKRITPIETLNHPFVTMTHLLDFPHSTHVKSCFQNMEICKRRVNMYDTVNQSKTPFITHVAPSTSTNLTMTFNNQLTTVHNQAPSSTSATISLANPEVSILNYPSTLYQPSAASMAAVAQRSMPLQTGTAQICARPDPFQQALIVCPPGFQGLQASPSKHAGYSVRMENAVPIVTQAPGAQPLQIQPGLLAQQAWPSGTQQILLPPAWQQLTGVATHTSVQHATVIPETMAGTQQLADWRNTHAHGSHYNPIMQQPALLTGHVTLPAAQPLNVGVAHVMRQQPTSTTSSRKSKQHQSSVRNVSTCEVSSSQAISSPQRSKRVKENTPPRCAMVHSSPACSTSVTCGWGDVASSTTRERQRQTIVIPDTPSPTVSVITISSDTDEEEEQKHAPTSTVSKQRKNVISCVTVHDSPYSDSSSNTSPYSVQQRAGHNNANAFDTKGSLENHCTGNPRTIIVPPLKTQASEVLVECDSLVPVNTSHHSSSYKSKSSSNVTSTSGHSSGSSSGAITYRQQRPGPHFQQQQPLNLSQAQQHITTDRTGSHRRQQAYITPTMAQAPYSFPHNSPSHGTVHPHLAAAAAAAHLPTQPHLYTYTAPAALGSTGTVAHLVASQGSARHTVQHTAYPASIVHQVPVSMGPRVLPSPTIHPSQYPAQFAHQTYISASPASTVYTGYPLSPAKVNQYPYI

[12] = target: Death-associated protein kinase 2 (Homo sapiens) (UniProt Q9UIK4); assay: Inhibition of Dapk-2 (unknown origin) assessed as residual activity at 0.1 uM/L relative to control
Sequence of Death-associated protein kinase 2 (Homo sapiens) (Q9UIK4 whole entry, looked up): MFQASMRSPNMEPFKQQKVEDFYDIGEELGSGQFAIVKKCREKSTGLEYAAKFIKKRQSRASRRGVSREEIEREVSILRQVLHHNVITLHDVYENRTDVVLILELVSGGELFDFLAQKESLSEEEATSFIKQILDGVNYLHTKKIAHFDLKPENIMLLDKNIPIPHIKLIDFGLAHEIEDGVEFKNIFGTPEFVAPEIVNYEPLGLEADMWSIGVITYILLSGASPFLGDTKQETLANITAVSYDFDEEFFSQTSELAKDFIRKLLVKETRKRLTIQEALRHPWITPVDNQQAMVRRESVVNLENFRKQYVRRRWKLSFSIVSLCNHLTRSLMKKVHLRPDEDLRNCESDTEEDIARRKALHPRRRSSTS
In short: (§2)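 KINOMEscan competition binding panel measuring displacement of an immobilized, active-site-directed ligand. Test concentration was 0.1 μM/L. Read-out was residual activity as % of DMSO control.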

[13] = target: Death-associated protein kinase 3 (Homo sapiens) (UniProt O43293); assay: Inhibition of Dapk-3 (unknown origin) assessed as residual activity at 0.1 uM/L relative to control
In short: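 Kinome-wide competition binding panel: measures the compound's ability to compete with an immobilized, active-site-directed ligand for kinase binding. Inhibitor tested at 0.1 μM/L. Read-out is residual activity as a percentage of the DMSO control.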

[14] = target: Death-associated protein kinase 1 (Homo sapiens) (UniProt P53355); assay: Inhibition of Dapk-1 (unknown origin) assessed as residual activity at 0.1 uM/L relative to control; in short: as §2
[15] = target: Homeodomain-interacting protein kinase 3 (Homo sapiens) (UniProt Q9H422); assay: Inhibition of Hipk-3 (unknown origin) assessed as residual activity at 0.1 uM/L relative to control; in short: as §2
[16] = target: Homeodomain-interacting protein kinase 1 (Homo sapiens) (UniProt Q86Z02); assay: Inhibition of Hipk-1 (unknown origin) assessed as residual activity at 0.1 uM/L relative to control; in short: as §2
Sequence of Homeodomain-interacting protein kinase 1 (Homo sapiens) (Q86Z02 whole entry, looked up): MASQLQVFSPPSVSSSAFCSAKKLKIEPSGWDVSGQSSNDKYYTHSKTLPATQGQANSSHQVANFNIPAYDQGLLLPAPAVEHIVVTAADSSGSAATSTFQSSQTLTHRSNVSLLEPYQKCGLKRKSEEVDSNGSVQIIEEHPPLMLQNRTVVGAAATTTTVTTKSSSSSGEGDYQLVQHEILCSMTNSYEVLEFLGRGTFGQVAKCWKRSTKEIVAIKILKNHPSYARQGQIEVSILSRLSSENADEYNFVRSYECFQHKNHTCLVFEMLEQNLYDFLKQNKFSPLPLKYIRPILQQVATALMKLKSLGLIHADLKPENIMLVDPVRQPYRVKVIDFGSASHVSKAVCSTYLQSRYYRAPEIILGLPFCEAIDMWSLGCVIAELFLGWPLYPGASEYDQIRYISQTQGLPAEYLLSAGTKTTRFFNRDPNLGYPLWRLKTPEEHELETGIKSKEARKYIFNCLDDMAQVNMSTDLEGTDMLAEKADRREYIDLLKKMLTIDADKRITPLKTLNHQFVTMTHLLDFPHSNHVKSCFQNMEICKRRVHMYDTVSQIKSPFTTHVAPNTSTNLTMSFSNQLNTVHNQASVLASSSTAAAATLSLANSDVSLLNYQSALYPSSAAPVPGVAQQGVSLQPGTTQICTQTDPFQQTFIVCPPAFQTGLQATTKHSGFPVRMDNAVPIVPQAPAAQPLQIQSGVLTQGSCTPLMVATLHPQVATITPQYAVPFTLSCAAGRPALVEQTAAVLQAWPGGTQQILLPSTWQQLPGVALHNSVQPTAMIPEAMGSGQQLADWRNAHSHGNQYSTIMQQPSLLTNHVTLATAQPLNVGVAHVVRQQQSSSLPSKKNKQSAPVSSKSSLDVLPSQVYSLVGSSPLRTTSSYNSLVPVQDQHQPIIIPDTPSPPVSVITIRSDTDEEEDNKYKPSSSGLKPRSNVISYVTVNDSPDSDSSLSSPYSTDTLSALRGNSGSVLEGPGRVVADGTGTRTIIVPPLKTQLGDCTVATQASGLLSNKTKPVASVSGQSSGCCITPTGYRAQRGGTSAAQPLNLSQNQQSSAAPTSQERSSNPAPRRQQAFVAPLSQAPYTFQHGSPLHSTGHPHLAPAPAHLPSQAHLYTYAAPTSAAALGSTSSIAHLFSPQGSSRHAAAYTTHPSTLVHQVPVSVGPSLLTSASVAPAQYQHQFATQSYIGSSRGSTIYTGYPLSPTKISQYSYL

[17] = target: Dual specificity tyrosine-phosphorylation-regulated kinase 1A (Homo sapiens) (UniProt Q13627); assay: Inhibition of Dyrk-1 (unknown origin) assessed as residual activity at 0.1 uM/L relative to control; in short: as §2
[18] = target: T2, Dual specificity tyrosine-phosphorylation-regulated kinase 2 (Homo sapiens) (UniProt Q92630); assay: Inhibition of Dyrk-2 (unknown origin) assessed as residual activity at 0.1 uM/L relative to control; in short: as §2
T2 sequence (whole entry): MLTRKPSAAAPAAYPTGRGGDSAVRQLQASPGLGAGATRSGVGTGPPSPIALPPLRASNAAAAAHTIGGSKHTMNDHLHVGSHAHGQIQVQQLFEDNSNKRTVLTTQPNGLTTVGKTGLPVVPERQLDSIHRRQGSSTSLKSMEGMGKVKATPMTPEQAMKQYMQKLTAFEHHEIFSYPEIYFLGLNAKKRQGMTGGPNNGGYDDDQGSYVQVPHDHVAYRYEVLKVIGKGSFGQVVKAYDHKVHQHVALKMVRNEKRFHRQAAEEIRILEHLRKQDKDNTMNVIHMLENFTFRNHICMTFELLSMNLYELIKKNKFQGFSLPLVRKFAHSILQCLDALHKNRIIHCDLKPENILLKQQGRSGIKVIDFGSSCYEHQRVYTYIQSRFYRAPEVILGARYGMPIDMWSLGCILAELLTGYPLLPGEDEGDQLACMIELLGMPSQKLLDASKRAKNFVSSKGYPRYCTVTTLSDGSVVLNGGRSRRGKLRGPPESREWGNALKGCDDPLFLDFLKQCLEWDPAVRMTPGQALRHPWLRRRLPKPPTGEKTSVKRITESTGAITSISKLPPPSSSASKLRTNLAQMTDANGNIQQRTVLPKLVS

[19] = Plasma half life in rat at 10 mg/kg, po; format: ADME, organism-based; parameters: dose 10 mg/kg, route oral
In short: (§3)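 Rats were given a single oral dose of 10 mg/kg. Plasma pharmacokinetics yielded bioavailability (F, %), half-life (h) and clearance (mL/min/kg).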

[20] = Intrinsic clearance in rat liver microsomes; format: ADME, Microsome; conditions: read-out: CLH
In short: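 Incubation with rat liver microsomes; intrinsic clearance reported in μL/min/mg.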

[21] = Fraction unbound in human plasma at 10 uM by equilibrium dialysis method; format: ADME, cell-free
[22] = Aqueous solubility of the compound in phosphate buffer at pH 7.4 after 24 hrs; format: physicochemical
HCT-116 = assay: Growth inhibition of human HCT116 cells after 72 hrs by Alamar blue assay; format: functional; conditions: HCT-116, 72 h
physchem = conditions: octanol/water, pH 7.4
MDR1 [23] = assay: Efflux ratio of apparent permeability across apical to basolateral side in porcine LLC cells expressing MDR1; format: ADME, cell-based, Sus scrofa; conditions: pig, LLC-PK1
In short: (§4)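 MDR1-expressing LLCK cell monolayers. Apical-to-basolateral apparent permeability (Papp) measured in cm/s; efflux ratio also determined.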

MDR1 [24] = assay: Apparent permeability across apical to basolateral side in porcine LLC cells expressing MDR1; format: ADME, cell-based, Sus scrofa; conditions: pig, LLC-PK1; in short: as §4
[25] = Cmax in po dosed rat; format: ADME, organism-based; parameters: route oral; conditions: in vivo
[26] = target: Casein kinase II subunit alpha (Homo sapiens, UniProt P68400); assay: Inhibition of N-terminal His6X-tagged recombinant human full length casein kinase-2alpha expressed in SF21 cells using BODIPY-FL-RRRDDDSDDD-CONH2 as substrate preincubated for 20 mins measured after 90 mins by mobility shift assay
Sequence of Casein kinase II subunit alpha (P68400 whole entry): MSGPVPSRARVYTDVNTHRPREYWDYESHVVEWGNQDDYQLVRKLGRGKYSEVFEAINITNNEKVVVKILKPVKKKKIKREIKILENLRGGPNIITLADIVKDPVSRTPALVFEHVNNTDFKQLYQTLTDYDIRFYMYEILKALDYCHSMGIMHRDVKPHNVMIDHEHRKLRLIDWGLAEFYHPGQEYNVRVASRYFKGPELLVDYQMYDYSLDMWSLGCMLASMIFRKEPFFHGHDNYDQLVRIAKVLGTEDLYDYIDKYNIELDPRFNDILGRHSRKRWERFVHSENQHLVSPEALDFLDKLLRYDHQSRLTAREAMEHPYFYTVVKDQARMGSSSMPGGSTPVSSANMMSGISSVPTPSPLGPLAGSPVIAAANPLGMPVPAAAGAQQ

[27] = Clearance in rat at 10 mg/kg, po; format: ADME, organism-based; parameters: dose 10 mg/kg, route oral; conditions: in vivo; in short: as §3
[28] = Oral bioavailability in rat at 10 mg/kg; format: ADME, organism-based; conditions: in vivo; in short: as §3
[29] = target: Voltage-gated inwardly rectifying potassium channel KCNH2 (Homo sapiens, UniProt Q12809); assay: Binding affinity to human ERG expressed in CHO cells by IonWorks assay
Sequence of Voltage-gated inwardly rectifying potassium channel KCNH2 (Q12809 whole entry): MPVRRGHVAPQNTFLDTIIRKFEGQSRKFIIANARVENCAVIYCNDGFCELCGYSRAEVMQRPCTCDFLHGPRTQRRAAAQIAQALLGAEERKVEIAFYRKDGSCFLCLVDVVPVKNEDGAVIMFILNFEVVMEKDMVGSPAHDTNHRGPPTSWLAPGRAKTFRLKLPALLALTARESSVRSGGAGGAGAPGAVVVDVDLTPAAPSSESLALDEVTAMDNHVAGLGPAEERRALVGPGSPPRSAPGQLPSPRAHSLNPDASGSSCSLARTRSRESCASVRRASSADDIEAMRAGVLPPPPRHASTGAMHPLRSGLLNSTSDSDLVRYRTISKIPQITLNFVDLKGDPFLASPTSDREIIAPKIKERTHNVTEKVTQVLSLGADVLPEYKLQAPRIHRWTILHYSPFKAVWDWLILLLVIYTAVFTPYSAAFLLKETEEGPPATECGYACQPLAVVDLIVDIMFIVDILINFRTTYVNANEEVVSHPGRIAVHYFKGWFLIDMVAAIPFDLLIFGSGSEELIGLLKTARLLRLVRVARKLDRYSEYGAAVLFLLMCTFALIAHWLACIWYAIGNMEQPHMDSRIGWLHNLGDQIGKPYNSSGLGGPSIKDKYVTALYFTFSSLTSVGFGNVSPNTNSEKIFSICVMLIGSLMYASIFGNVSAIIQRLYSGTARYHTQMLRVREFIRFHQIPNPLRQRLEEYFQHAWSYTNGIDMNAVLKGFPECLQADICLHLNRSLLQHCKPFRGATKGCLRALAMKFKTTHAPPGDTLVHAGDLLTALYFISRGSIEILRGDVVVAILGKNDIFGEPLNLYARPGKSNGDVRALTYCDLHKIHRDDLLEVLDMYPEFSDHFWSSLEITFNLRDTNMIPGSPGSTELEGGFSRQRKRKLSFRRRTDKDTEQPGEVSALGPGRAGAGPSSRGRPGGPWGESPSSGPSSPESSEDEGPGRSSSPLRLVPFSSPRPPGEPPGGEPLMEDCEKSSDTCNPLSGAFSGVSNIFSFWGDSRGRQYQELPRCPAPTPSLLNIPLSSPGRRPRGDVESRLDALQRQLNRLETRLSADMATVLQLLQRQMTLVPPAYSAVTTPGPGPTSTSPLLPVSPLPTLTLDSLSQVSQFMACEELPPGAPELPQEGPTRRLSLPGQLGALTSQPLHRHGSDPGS

CC(=O)Nc1cc(Nc2cc(NC3CC3)n3nccc3n2)ccc1C
IC50 [1]: 270 nM | IC50 (cells): > 3300 nM

CC(=O)Nc1cc(Nc2cc(NC3CC3)n3ncc(C#N)c3n2)ccc1C
inhibition in vivo at 5 mg/kg [2]: 37% | inhibition in vivo at 10 mg/kg [3]: 28% | inhibition (Mus musculus [4]): Active | inhibition (Mus musculus [5]): inactive | inhibition (Mus musculus [6]): Active | IC50 [7]: 7200 nM | IC50 [8]: 2600 nM | IC50 [9]: 70 nM | IC50 [10]: 150 nM | IC50 [11]: 40 nM | Activity [12]: 43% | Activity [13]: 22% | Activity [14]: 21% | Activity [15]: 39% | Activity [16]: 38% | Activity [17]: 43% | Activity [18]: 18% | half-life [19]: 2.6 h | microsomal CLint [20]: 15 µL/min/mg | fraction unbound at 10 µM [21]: 0.08 | solubility at 24 h [22]: 8 µM (≈ 2.89 µg/mL) | GI50 (HCT-116): 81 nM | logD at 5 h (physchem): 2.4

CC(=O)Nc1cc(Nc2cc(Nc3ccn(CCN4CCCC4)n3)n3ncc(C#N)c3n2)ccc1C
efflux ratio (MDR1 [23]): 100 | Papp A→B (MDR1 [24]): 0.2 ×10⁻⁶ cm/s | Cmax [25]: < 100 nM | microsomal CLint [20]: 65 µL/min/mg | solubility at 24 h [22]: 3 µM (≈ 1.45 µg/mL) | GI50 (HCT-116): 100 nM | IC50 [26]: < 3 nM | logD at 5 h (physchem): 2.5

CC(=O)Nc1cc(Nc2cc(NC3COC3)n3ncc(C#N)c3n2)ccc1C1CC1
CL/F [27]: 23 mL/min/kg | bioavailability [28]: 47% | half-life [19]: 1.4 h | microsomal CLint [20]: < 4 µL/min/mg | IC50 [29]: > 33000 nM | fraction unbound at 10 µM [21]: 0.2 | solubility at 24 h [22]: 11 µM (≈ 4.44 µg/mL) | GI50 (HCT-116): 59 nM | IC50 [26]: < 3 nM | IC50 (cells): 6 nM | logD at 5 h (physchem): 2.2
